# Assay results taken from ChEMBL document CHEMBL1138064, “Discovery of N-[(3R)-1-azabicyclo[2.2.2]oct-3-yl]furo[2,3-c]pyridine-5-carboxamide, an agonist of the alpha7 nicotinic acetylcholine receptor, for the potential treatment of cognitive deficits in schizophrenia: synthesis and structure--activity relationship” (J Med Chem, 2006).
# The source made the active and inactive calls. The rule behind the calls is not given here.
# Tests used:
# [1] = Oral bioavailability in rat at 5 mg/kg; assay type: ADME, organism-based; settings: in vivo
# [2] = target: Nitric oxide synthase, inducible (Homo sapiens) (UniProt P35228); assay: Inhibition of Nitric oxide synthase, inducible at 1 uM
# [3] = target: Phosphodiesterase 1 (Homo sapiens) (UniProt P54750+Q01064+Q14123); assay: Inhibition of PDE1 at 1 uM; assay type: protein assay
# Rattus norvegicus = assay: Ability to recognize novel object in Sprague-Dawley rat at 1 mg/kg, sc after 24 hrs; assay type: functional, organism-based; design: dose 1 mg/kg
# Outline: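 Rats dosed subcutaneously 30 min before each of three experimental sessions. Discrimination between the novel and the familiar object was scored after a 24 h delay.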
# [4] = target: Epidermal growth factor receptor (Homo sapiens) (UniProt P00533); assay: Inhibition of EGFR at 1 uM
# [5] = target: GABA-A receptor; anion channel (Homo sapiens) (UniProt P14867+P47870+P18507+P28472+P48169+Q99928+Q9UN88+P34903+O00591+O14764+Q8N1C3+P18505+P78334+P47869+P31644+Q16445); assay: Inhibition of central BZD receptor at 1 uM; assay type: protein-complex assay
# [6] = target: 5-hydroxytryptamine receptor 1B (Homo sapiens) (UniProt P28222); assay: Inhibition of 5HT1B receptor at 1 uM
# [7] = target: Delta-type opioid receptor (Homo sapiens) (UniProt P41143); assay: Inhibition of human delta opioid receptor at 1 uM
# [8] = target: 5-hydroxytryptamine receptor 2A (Homo sapiens) (UniProt P28223); assay: Inhibition of 5HT2A receptor at 1 uM
# [9] = target: Atrial natriuretic peptide receptor (Homo sapiens) (UniProt P20594+P16066+P17342); assay: Inhibition of ANP receptor at 1 uM; assay type: protein assay
# [10] = target: Beta-1 adrenergic receptor (Homo sapiens) (UniProt P08588); assay: Inhibition of adrenergic beta-1 receptor at 1 uM
# [11] = target: Prostaglandin G/H synthase 2 (Homo sapiens) (UniProt P35354); assay: Inhibition of COX2 at 1 uM
# [12] = target: Beta-2 adrenergic receptor (Homo sapiens) (UniProt P07550); assay: Inhibition of adrenergic beta-2 receptor at 1 uM
# [13] = target: Muscarinic acetylcholine receptor M1 (Homo sapiens) (UniProt P11229); assay: Inhibition of M1 receptor at 1 uM
# Homo sapiens [14] = species on record: Homo sapiens; assay: Inhibition of site 2 of sodium channel at 1 uM
# [15] = target: Adenosine A2 receptor (Homo sapiens) (UniProt P29275+P29274); assay: Inhibition of adenosine A2 receptor at 1 uM; assay type: protein assay
# [16] = target: Tyrosine 3-monooxygenase (Homo sapiens) (UniProt P07101); assay: Inhibition of tyrosine hydroxylase at 1 uM
# [17] = target: Serotonin 3 (5-HT3) receptor (Homo sapiens) (UniProt P46098+A5X5Y0+O95264+Q70Z44+Q8WXA8); assay: Inhibition of 5HT3 receptor at 1 uM; assay type: protein-complex assay
# [18] = target: Type-2 angiotensin II receptor (Homo sapiens) (UniProt P50052); assay: Inhibition of AT2 receptor at 1 uM
# [19] = Ratio of drug level in brain against plasma in rat by MBUA method after 5 min; assay type: ADME, organism-based; settings: brain and plasma
# [20] = target: Adrenergic receptor alpha-2 (Homo sapiens) (UniProt P08913+P18825+P18089); assay: Inhibition of adrenergic alpha2 receptor at 1 uM; assay type: protein assay
# [21] = target: D(1B) dopamine receptor (Homo sapiens) (UniProt P21918); assay: Inhibition of D5 receptor at 1 uM
# [22] = target: Protein kinase C (PKC) (Homo sapiens) (UniProt O94806+P41743+P17252+P05129+Q05655+P05771+Q05513+Q02156+P24723+Q15139+Q04759); assay: Inhibition of PKC at 1 uM; assay type: protein assay
# [23] = target: Cannabinoid receptor 2 (Homo sapiens) (UniProt P34972); assay: Inhibition of CB2 receptor at 1 uM
# [24] = target: Endothelin-1 receptor (Homo sapiens) (UniProt P25101); assay: Inhibition of human ETA receptor at 1 uM
# Homo sapiens [25] = species on record: Homo sapiens; assay: Inhibition of PCP receptor at 1 uM
# [26] = target: Calcitonin gene-related peptide type 1 receptor (Homo sapiens) (UniProt Q16602); assay: Inhibition of CGRP receptor at 1 uM
# [27] = target: Phospholipase A2 (Homo sapiens) (UniProt P04054); assay: Inhibition of phospholipase A2 at 1 uM
# [28] = target: Endothelin-converting enzyme 1 (Homo sapiens) (UniProt P42892); assay: Inhibition of ECE at 1 uM
# MAO-B = MAO-B (Homo sapiens, UniProt P27338); assay: Inhibition of MAO-B at 1 uM
# [29] = target: Serotonin 3 (5-HT3) receptor; assay: Binding affinity to 5HT3 receptor; assay type: protein-complex assay, Homo sapiens
# [30] = target: Soluble guanylate cyclase (Homo sapiens) (UniProt Q02153+O75343+P33402+Q02108); assay: Inhibition of stimulated guanylate cyclase at 1 uM; assay type: protein-complex assay
# [31] = target: Phosphodiesterase 4 (Homo sapiens) (UniProt P27815+Q08499+Q07343+Q08493); assay: Inhibition of PDE4 at 1 uM; assay type: protein assay
# Sequence of Type-2 angiotensin II receptor (Homo sapiens) (P50052 whole entry): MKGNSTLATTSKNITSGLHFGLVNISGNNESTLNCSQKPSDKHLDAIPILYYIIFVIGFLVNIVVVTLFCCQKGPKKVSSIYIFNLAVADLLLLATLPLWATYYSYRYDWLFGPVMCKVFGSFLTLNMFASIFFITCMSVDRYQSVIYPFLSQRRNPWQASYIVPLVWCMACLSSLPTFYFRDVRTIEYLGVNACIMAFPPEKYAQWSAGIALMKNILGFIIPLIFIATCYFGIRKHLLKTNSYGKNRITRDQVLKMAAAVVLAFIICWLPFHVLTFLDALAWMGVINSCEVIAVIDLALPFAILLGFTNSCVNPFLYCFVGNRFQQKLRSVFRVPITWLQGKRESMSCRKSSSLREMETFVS
# Sequence of Beta-2 adrenergic receptor (Homo sapiens) (P07550 whole entry, looked up): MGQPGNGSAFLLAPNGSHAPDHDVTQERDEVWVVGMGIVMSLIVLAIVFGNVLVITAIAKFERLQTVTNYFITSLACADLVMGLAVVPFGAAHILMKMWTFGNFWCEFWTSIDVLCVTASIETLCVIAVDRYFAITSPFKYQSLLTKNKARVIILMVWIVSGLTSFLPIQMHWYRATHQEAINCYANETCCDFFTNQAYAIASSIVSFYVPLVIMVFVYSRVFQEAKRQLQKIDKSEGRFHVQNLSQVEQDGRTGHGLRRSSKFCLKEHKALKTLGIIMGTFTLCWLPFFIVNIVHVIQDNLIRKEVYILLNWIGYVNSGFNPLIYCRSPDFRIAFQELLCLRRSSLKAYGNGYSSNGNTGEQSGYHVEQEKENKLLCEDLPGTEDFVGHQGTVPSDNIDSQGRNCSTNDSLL
# Sequence of 5-hydroxytryptamine receptor 1B (Homo sapiens) (P28222 whole entry): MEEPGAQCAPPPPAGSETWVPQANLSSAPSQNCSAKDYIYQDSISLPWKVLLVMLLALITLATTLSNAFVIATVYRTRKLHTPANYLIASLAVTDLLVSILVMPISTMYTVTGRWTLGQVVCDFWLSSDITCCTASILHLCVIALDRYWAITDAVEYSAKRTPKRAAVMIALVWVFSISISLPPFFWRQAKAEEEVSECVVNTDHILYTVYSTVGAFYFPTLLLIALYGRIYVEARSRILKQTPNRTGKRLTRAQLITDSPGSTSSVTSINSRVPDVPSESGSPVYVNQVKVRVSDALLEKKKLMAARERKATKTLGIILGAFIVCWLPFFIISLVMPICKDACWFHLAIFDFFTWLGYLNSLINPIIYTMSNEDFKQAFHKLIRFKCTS
# Sequence of Muscarinic acetylcholine receptor M1 (Homo sapiens) (P11229 whole entry): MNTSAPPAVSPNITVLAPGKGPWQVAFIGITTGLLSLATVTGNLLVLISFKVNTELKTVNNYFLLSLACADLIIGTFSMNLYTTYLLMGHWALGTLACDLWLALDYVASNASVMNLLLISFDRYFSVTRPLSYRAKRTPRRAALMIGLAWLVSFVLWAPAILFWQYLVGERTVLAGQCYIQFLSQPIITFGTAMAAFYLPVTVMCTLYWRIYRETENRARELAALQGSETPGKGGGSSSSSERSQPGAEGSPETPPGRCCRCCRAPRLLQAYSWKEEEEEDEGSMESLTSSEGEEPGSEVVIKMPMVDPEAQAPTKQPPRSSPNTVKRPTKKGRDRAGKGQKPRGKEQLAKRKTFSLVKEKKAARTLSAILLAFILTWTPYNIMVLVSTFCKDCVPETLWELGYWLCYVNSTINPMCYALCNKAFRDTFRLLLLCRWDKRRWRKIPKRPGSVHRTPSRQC
# Sequence of Calcitonin gene-related peptide type 1 receptor (Homo sapiens) (Q16602 whole entry): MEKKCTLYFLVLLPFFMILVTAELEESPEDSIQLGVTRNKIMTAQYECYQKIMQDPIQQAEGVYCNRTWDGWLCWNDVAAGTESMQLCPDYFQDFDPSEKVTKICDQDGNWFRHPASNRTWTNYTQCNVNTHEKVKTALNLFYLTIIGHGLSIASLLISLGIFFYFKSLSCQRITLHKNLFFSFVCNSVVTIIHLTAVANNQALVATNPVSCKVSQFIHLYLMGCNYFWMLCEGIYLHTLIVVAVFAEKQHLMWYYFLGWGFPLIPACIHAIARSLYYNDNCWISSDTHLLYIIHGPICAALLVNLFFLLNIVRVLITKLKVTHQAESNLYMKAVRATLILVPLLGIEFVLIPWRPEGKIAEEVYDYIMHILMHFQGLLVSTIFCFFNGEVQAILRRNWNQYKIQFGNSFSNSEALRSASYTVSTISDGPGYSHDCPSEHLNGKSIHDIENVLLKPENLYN
# Sequence of D(1B) dopamine receptor (Homo sapiens) (P21918 whole entry): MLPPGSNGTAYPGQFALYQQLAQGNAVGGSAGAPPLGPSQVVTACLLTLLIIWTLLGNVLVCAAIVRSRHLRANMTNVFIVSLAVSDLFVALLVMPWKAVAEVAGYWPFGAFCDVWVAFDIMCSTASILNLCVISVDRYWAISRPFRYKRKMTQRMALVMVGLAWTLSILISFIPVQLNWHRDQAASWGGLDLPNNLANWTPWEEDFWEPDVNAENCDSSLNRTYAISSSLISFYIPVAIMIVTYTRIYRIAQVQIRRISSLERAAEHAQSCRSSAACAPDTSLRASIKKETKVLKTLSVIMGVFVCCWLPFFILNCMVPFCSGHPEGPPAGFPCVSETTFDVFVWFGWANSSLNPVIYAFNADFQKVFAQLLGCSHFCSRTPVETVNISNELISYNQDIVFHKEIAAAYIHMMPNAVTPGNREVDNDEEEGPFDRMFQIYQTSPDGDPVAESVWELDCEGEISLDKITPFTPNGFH
# Sequence of MAO-B (P27338 whole entry): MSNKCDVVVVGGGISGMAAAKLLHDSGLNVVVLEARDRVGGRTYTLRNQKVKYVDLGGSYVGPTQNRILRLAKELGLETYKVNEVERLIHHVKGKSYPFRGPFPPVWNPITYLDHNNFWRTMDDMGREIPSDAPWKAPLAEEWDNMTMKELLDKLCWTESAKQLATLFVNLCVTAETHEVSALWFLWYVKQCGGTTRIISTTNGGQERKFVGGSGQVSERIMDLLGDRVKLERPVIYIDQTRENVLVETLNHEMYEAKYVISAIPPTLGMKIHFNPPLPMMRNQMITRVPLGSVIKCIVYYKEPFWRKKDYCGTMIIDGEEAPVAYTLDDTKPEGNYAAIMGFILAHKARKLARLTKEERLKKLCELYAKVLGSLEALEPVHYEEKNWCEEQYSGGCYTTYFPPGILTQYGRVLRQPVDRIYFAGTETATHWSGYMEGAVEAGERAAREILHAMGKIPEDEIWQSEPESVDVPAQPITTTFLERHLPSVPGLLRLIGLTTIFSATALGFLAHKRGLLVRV
# Sequence of Phospholipase A2 (Homo sapiens) (P04054 23-148 limits assumed): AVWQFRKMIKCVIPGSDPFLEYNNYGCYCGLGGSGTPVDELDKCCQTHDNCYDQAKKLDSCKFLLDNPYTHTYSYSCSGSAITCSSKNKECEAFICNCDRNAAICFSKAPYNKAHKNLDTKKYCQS
# Sequence of 5-hydroxytryptamine receptor 2A (Homo sapiens) (P28223 whole entry): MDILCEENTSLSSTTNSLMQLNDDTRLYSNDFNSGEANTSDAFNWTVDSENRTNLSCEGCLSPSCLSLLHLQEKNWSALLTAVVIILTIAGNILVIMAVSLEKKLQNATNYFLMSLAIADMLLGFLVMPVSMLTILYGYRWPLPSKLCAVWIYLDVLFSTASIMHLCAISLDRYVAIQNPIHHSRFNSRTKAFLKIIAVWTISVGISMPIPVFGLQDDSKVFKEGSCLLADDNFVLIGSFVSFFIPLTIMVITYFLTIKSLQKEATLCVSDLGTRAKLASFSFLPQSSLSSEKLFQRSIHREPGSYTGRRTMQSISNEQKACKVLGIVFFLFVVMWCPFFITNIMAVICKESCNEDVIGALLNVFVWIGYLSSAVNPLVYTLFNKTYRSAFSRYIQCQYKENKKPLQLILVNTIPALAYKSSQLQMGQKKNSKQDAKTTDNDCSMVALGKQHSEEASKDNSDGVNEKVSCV
# Sequence of Nitric oxide synthase, inducible (Homo sapiens) (P35228 whole entry): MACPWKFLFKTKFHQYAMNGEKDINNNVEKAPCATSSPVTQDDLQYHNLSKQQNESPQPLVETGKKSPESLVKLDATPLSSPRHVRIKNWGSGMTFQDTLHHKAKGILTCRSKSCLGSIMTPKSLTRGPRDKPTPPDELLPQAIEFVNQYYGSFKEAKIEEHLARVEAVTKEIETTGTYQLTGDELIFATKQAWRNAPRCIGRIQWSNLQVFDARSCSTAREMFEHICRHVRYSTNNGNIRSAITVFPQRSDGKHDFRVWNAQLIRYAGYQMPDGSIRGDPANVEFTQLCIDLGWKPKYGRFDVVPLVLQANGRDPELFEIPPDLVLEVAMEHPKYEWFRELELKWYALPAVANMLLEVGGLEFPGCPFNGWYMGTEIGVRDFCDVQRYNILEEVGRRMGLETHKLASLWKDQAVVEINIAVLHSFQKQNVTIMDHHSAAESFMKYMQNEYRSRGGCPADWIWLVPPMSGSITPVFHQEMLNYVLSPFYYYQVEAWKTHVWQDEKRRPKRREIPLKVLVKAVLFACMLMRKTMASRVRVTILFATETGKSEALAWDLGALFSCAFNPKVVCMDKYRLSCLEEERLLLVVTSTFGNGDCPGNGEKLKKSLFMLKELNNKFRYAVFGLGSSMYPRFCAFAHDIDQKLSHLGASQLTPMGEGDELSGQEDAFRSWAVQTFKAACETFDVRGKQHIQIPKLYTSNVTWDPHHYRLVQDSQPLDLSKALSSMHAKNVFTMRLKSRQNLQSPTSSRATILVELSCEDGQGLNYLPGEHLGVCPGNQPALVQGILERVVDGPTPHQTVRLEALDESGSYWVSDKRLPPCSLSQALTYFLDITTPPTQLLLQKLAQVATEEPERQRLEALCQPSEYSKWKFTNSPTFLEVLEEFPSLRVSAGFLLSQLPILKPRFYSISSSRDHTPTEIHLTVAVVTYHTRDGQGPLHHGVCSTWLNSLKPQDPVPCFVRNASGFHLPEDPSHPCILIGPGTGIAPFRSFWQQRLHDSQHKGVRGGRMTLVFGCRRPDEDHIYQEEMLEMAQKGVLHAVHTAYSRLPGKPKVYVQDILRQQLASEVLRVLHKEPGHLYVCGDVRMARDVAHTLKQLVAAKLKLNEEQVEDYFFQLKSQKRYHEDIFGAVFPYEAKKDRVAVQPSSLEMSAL
structure (smiles),measurement,setting,value
O=C(N[C@H]1CN2CCC1CC2)c1cc2ccoc2cn1 [PHA-543613],bioavailability,[1],65%
same,inhibition,[2],< 10%
same,inhibition,[3],< 10%
same,Activity,Rattus norvegicus,Active
same,inhibition,[4],< 10%
same,inhibition,[5],< 10%
same,inhibition,[6],< 10%
same,inhibition,[7],14%
same,inhibition,[8],< 10%
same,inhibition,[9],< 10%
same,inhibition,[10],< 10%
same,inhibition,[11],14%
same,inhibition,[12],< 10%
same,inhibition,[13],16%
same,inhibition,Homo sapiens [14],13%
same,inhibition,[15],< 10%
same,inhibition,[16],< 10%
same,inhibition,[17],67%
same,inhibition,[18],< 10%
same,Kp at 5 min,[19],1.5
same,inhibition,[20],14%
same,inhibition,[21],< 10%
same,inhibition,[22],18%
same,inhibition,[23],< 10%
same,inhibition,[24],< 10%
same,inhibition,Homo sapiens [25],< 10%
same,inhibition,[26],< 10%
same,inhibition,[27],20%
same,inhibition,[28],< 10%
same,inhibition at 1 µM,MAO-B,< 10%
same,Ki,[29],511 nM
same,inhibition,[30],< 10%
same,inhibition,[31],< 10%
